Data set [1] deals with Hydroxycarboxylic acid receptor 1 (Homo sapiens, UniProt Q9BXC0). The data set is described as follows: Agonist activity at human recombinant GPR81 transfected in african green monkey COS-7 cells after 20 mins by [35S]GTPgammaS binding assay. It counts as functional, cell-based. In outline: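 hGPR81 agonism measured by GTPγS binding, run as in an earlier cited report; EC50 values are the mean of at least two determinations with standard deviation.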
On the technique in general: GTPγS is a poorly hydrolysed GTP analogue; its binding reports G protein activation.

Data set [2] deals with G-protein coupled receptor 81 (Macaca mulatta, UniProt B9UM29). The data set is described as follows: Agonist activity at monkey GPR81. It counts as functional.
For data set [3], the target named is G-protein coupled receptor 81 (Canis lupus familiaris, UniProt B9UM26). The data set is described as follows: Agonist activity at dog GPR81. It counts as functional.
The target of a further data set is T1, Protein Gpr81 (Rattus norvegicus, UniProt G3V906).
T1 sequence (G3V906 whole entry): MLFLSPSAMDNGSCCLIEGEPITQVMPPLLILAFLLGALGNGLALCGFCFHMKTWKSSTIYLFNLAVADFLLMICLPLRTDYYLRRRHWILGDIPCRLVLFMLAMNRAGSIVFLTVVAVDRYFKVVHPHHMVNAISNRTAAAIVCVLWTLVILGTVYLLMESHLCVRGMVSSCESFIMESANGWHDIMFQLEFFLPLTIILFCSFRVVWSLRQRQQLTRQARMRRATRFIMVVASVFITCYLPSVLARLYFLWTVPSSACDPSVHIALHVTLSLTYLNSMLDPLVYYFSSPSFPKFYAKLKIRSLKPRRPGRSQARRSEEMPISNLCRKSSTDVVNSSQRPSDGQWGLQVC
Kind of data set: Agonist activity at rat GPR81. The data set is classed as functional.

Data set [4] concerns the target T2, Hydroxycarboxylic acid receptor 1 (Mus musculus, UniProt Q8C131).
T2 sequence (Q8C131 whole entry): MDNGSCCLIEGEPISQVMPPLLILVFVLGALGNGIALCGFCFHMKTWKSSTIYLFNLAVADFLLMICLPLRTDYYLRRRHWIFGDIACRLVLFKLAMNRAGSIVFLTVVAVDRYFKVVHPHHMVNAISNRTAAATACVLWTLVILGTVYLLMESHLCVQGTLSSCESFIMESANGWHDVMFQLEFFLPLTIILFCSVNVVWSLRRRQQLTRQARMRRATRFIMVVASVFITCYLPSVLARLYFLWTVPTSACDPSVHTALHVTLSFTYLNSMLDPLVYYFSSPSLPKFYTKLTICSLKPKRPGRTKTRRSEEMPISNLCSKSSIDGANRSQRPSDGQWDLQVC
The data set is described as follows: Agonist activity at mouse GPR81. The data set is classed as functional.

Data set [5] can be described thus: Agonist activity at hamster GPR81. It counts as functional, Cricetinae.
Data set [6] is described as follows: Tmax in C57B16/J mouse at 30 mg/kg, po. The data set is classed as ADME, organism-based. Also on record: dose 30 mg/kg, route oral. The settings on record: in vivo. In outline:
(§1)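 Mice received single oral doses of 30 or 100 mg/kg. Exposure was followed over time to derive tmax, AUCinf, Cmax (ng/mL, converted to μM) and t1/2.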

The nature of data set [7]: Tmax in C57B16/J mouse at 100 mg/kg, po. It counts as ADME, organism-based. Also on record: dose 100 mg/kg, route oral. The settings on record: in vivo. An outline of the steps: as §1
Data set [8] is described as follows: AUC (0 to infinity) in C57B16/J mouse at 30 mg/kg, po. It counts as ADME, organism-based. More on the design: dose 30 mg/kg, route oral, time infinity. The settings on record: plasma. In outline: as §1
The nature of data set [9]: AUC (0 to infinity) in C57B16/J mouse at 100 mg/kg, po. The data set is classed as ADME, organism-based. More on the design: time infinity, dose 100 mg/kg, route oral. Particulars: plasma. An outline of the steps:
as §1

The nature of data set [10]: Cmax in C57B16/J mouse at 30 mg/kg, po. It counts as ADME, organism-based. More on the design: dose 30 mg/kg, route oral. The settings on record: in vivo. In outline:
as §1

Data set [11] is described as follows: Cmax in C57B16/J mouse at 100 mg/kg, po. More on the design: dose 100 mg/kg, route oral. It counts as ADME, organism-based. The settings on record: in vivo. In outline: as §1
The nature of data set [12]: Half life in C57B16/J mouse at 30 mg/kg, po. The data set is classed as ADME, organism-based. Also on record: dose 30 mg/kg, route oral. Particulars: in vivo. An outline of the steps: as §1
Data set [13] is described as follows: Half life in C57B16/J mouse at 100 mg/kg, po. The data set is classed as ADME, organism-based. Also on record: dose 100 mg/kg, route oral. The settings on record: in vivo. An outline of the steps:
as §1

For data set [14], the system named is Mus musculus. The data set is described as follows: Antilipolytic activity in DIO C57B16/J mouse assessed as reduction in nonesterified free fatty acid cholesterol level at 30 mg/kg, po after 30 mins by enzymatic assay. The data set is classed as functional, organism-based. More on the design: dose 30 mg/kg. An outline of the steps: (§2)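 Acute oral dosing at 30, 100 or 300 mg/kg in C57Bl6/J mice fed high-fat chow for 10 weeks (DIO) and fasted overnight. Nonesterified free fatty acid cholesterol (NEFAc) served as the lipolysis marker. Niacin 30 was a reference arm, and groups were compared with vehicle (P < 0.05, P < 0.01).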

The subject of data set [15] is Mus musculus. Kind of data set: Antilipolytic activity in DIO C57B16/J mouse assessed as reduction in nonesterified free fatty acid cholesterol level at 100 mg/kg, po after 30 mins by enzymatic assay. The data set is classed as functional, organism-based. More on the design: dose 100 mg/kg. An outline of the steps: as §2
For data set [16], the system named is Mus musculus. The data set is described as follows: Antilipolytic activity in DIO C57B16/J mouse assessed as reduction in nonesterified free fatty acid cholesterol level at 300 mg/kg, po after 30 mins by enzymatic assay. The data set is classed as functional, organism-based. Also on record: dose 300 mg/kg. In outline:
as §2

pEC50: −log10 of the molar value. Active and inactive are the calls of the source. The rule behind the calls is not given here.

Sequence of Hydroxycarboxylic acid receptor 1 (Homo sapiens, UniProt Q9BXC0) (Q9BXC0 whole entry): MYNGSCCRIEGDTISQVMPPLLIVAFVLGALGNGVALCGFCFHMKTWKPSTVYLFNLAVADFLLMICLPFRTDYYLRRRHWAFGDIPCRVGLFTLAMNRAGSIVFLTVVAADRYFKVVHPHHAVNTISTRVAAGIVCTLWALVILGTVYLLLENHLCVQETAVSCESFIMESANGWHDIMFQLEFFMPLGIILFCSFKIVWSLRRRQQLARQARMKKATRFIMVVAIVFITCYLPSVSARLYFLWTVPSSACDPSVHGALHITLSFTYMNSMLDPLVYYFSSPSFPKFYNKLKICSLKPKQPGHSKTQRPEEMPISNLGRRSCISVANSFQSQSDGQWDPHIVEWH
Sequence of G-protein coupled receptor 81 (Macaca mulatta, UniProt B9UM29) (B9UM29 whole entry): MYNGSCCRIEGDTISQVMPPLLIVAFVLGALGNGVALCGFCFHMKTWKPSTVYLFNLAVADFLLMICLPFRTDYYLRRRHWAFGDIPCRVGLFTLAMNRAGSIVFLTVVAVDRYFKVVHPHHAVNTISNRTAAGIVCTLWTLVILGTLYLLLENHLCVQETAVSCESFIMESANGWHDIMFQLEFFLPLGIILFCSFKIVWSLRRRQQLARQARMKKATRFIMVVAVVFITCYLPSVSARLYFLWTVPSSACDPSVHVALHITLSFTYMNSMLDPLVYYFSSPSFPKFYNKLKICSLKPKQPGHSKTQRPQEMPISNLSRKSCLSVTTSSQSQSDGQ
Sequence of G-protein coupled receptor 81 (Canis lupus familiaris, UniProt B9UM26) (B9UM26 whole entry): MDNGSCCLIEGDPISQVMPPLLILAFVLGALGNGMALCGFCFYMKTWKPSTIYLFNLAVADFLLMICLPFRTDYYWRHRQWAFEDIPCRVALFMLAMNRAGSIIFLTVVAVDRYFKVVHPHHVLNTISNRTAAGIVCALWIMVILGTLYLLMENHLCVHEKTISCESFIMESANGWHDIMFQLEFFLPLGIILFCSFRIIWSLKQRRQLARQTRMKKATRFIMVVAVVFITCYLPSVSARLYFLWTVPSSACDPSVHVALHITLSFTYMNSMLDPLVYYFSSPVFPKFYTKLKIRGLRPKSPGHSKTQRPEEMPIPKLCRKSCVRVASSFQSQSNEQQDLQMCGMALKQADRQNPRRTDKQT

By pEC50 is commonly meant −log10 of the EC50, conventionally taken in molar units. For `Cc1cc(O)cc(C(=O)O)c1`, the negative logarithm of the EC50 (pEC50) in data set [1] was 4.38.

On to `O=C(O)c1cc(O)cc(O)c1` [3,5-DIHYDROXYBENZOIC ACID], for which the pEC50 in data set [1] was 3.42.

In general, Tmax refers to the time from dosing to the highest level. As usually defined, the AUC(0-inf) is total exposure, with the tail of the curve extrapolated. Broadly, the Cmax is the highest concentration seen after dosing. By half-life is commonly meant the time in which the quantity being followed falls by half. As to `O=C(O)c1cc(O)cc(Cl)c1`, the negative-log EC50 (pEC50) in [1] is 4.80; in data set [2] it was 4.77; in data set [3], 4.17; on Protein Gpr81 it was 5.15; in [4], 4.66; in data set [5], 4.57. Besides, the Tmax in data set [6] and in data set [7] was 30 min each time. Also, the values for the AUC(0-inf) in [8] and in [9] were 9360 ng·h/mL and 51300 ng·h/mL, respectively. The Cmax in [10] was 67.2 µM; in data set [11], 342 µM. Further, the half-life in data set [12] was 88.2 min; in [13], 66 min. Moreover, the result in the data set on Mus musculus [14], in the data set with Mus musculus [15] and in the data set on Mus musculus [16] was Active.

On to `OB(O)c1cccc(O)c1`, for which the pEC50 in [1] was below 3.00.

With `O=C(O)c1cccc(O)c1` [3-HYDROXYBENZOIC ACID], the pEC50 in data set [1] was 3.74.

Turning to `O=C(O)c1cc(O)cc(C(F)(F)F)c1`, the pEC50 in data set [1] was below 3.00.

As for `COc1cc(O)cc(C(=O)O)c1`, the pEC50 in data set [1] was below 3.00.

`O=C(O)c1cncc(O)c1`: the pEC50 in [1] is below 3.00.

Regarding `O=C(O)c1cccnc1`, the result in the data set on Mus musculus [14] was Active.

Regarding `O=C(O)c1cc(O)cc(-c2ccccc2)c1`, the pEC50 in data set [1] is below 3.00.

With `CP(=O)(O)c1cc(O)cc(O)c1`, the pEC50 in data set [1] was below 3.00.

For `Oc1cc(O)cc(-c2nnn[nH]2)c1`, the pEC50 in data set [1] is below 3.00.

On to `O=P(O)(O)c1cc(O)cc(O)c1`, for which, in data set [1], the pEC50 was below 3.00.

On to `CC(C)(C)c1cc(O)cc(C(=O)O)c1`, for which, in data set [1], the pEC50 is below 3.00.

With `O=C(O)c1cc(O)cc(F)c1`, the pEC50 in [1] was 4.42.

Take `N#Cc1cc(O)cc(C(=O)O)c1`: in data set [1], the pEC50 is below 3.00.

For the molecule `O=C(O)c1cc(O)c[n+]([O-])c1`, in data set [1], the pEC50 was below 3.00.

`O=C(O)c1cc(O)cc(Br)c1`: the pEC50 in data set [1] was 3.89.
